Reference: PMC10468838 (ACS Omega, 2023)
In brackets after ≈: the same amount, converted by molar mass. Like-named read-outs stand apart in the source and are kept apart here.

Assays:
HT29 colon cancer cells = experiment: MTT assay, HT29 cells; format: cell-based, human; conditions: for IC50: read-out: IC50 (μM) HT29
How it was run: (§1)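 HT29, H1975, A549, MCF-7 and normal colon epithelial CCD841 cells were seeded at 5×10^5 cells/mL and grown 24 h. They were exposed to test compound at 0.5, 1.0, 2.0, 5.0 or 12.5 μM in DMEM for 24 h, then cultured a further 72 h. MTT (5 mg/mL solution) was added for 4 h at 37 °C and the formazan dissolved in DMSO. A490 was read. IC50 is given as mean ± s.d., n = 3.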

[1] = system: MCF-7 breast cancer cells; experiment: MTT assay, MCF-7 cells; format: cell-based; conditions: Homo sapiens, MCF7, 72 h, read-out: IC50 (μM) MCF-7
How it was run: as §1

[2] = system: H1975 lung adenocarcinoma cells; experiment: MTT assay, H1975 cells; format: cell-based; conditions: Homo sapiens, NCI-H1975, 72 h, read-out: IC50 (μM) H1975
How it was run: as §1

A549 lung cancer cells = experiment: MTT assay, A549 cells; format: cell-based; conditions: Homo sapiens, A549, 72 h, read-out: IC50 (μM) A549
How it was run: as §1

[3] = Water solubility by UV method; format: physicochemical; conditions: thermodynamic from solid
How it was run: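 For a UV calibration curve, absorbance was measured at five concentrations of each compound in methanol/water (1:1, v/v). Excess solid compound was left standing in water for 2 h, then filtered. Absorbance of the filtrate was read and converted to concentration using the curve, giving water solubility.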

logP by UV method = format: physicochemical
H2AX in HT29 cells = experiment: Western blot, H2AX; format: cell-based, human; conditions: Western blotting
How it was run: (§2)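 HT29 cells were cultured for 4 h in medium containing test compound at 1.0 or 5.0 μM, with the parent reference at 5.0 μM. Lysis was in RIPA buffer with protease and phosphatase inhibitors, 30 min on ice. Protein was quantified by BCA, and equal amounts were run on SDS-PAGE and transferred to PVDF. Band levels were expressed relative to β-actin.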

ROS levels in HT29 cells = experiment: Intracellular ROS detection with DCFH-DA probe; format: cell-based, human; conditions: 12 h, CO 5.0 μM, 8h 1.0 or 5.0 μM
How it was run: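 HT29 cells (about 1×10^4 per well) were exposed to test compound at 1.0 or 5.0 μM for 12 h, with the parent reference at 5.0 μM. DCFH-DA (10 μM) was added for 30 min. DCF green fluorescence (λex 488 nm, λem 500–550 nm) was imaged by confocal microscopy. Results are mean ± SD of three separate assays.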

[4] = system: HT29, H1975, A549 and MCF-7 cancer cells; experiment: MTT assay, summary over the four cancer cell lines; format: cell-based, human; conditions: for IC50: Homo sapiens, read-out: IC50 against the four cancer cell lines
How it was run: as §1

HT29 cells = experiment: Apoptosis assay, annexin V-FITC/PI flow cytometry; format: cell-based, human
How it was run: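 HT29 cells were seeded at 2×10^4 cells per well and left overnight. They were treated with test compound at 1.0 or 5.0 μM (parent reference 5.0 μM) for 24 h, then kept another 72 h. Cells were harvested, washed in PBS and stained with annexin V-FITC/PI. Early plus late apoptotic cells were counted by flow cytometry. Results are mean ± SD of three separate assays.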

MMP of HT29 cells = experiment: Mitochondrial membrane potential with JC-1 dye; format: cell-based, human; conditions: 8h 5 μM
[5] = system: human normal colon epithelial cells (CCD841); experiment: MTT assay, normal CCD841 cells; format: cell-based
How it was run: as §1

GSH level in HT29 cells = experiment: GSH level assay; format: cell-based, human; conditions: 24 h, 1.0 or 5.0 μM, compared with CO
How it was run: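 HT29 cells were exposed for 24 h to test compound at 1.0 or 5.0 μM, with the parent reference at 5.0 μM. Cells were harvested and counted. Glutathione was measured with a QuantiChrome glutathione assay kit. Results are mean ± SD, n = 3.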

Bcl-2 in HT29 cells = experiment: Western blot, Bcl-2; format: cell-based, human; conditions: 1.0 and 5.0 μM, Western blotting
[6] = system: cleaved-caspase 3 in HT29 cells; experiment: Western blot, cleaved-caspase 3; format: cell-based, human; conditions: 1.0 and 5.0 μM, Western blotting
How it was run: as §2

[7] = system: malondialdehyde (MDA) in HT29 cells; experiment: Lipid peroxidation; format: cell-based, human; conditions: compared with CO
How it was run: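 HT29 cells were pretreated with or without ferrostatin-1 (1.0 μM) for 4 h. They were then exposed to test compound at 1.0 or 5.0 μM, with the parent reference at 5.0 μM. Lipid peroxidation was quantified as malondialdehyde with an MDA assay kit. Results are mean ± SD, n = 3.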

GPX4 in HT29 cells = experiment: Western blot, GPX4; format: cell-based, human; conditions: 1.0 or 5.0 μM, compared with CO
How it was run: as §2

Compound | IC50 (HT29 colon cancer cells; Homo sapiens, HT-29, 72 h) [µM] | IC50 [1] [µM] | IC50 [2] [µM] | IC50 (A549 lung cancer cells) [µM] | solubility at 2 h [3] [µg/mL] | logP (logP by UV method) | further results
CCN(CC)CCCC(C)NC(=O)c1cc2c3ccccc3n3c(=O)ccc(n1)c23 (stereo not drawn) [8k, N-(5-(Diethylamino)pentan-2-yl)-6-oxo-6H-indolo[3,2,1-de][1,5]naphthyridine-2-carboxamide] | 4.3 ± 0.5 | 3.8 ± 0.3 | 5.5 ± 0.7 | – | – | – | –
CN(C)CCCNC(=O)c1cc2c3ccccc3n3c(=O)ccc(n1)c23 [8c, N-(3-(Dimethylamino)propyl)-6-oxo-6H-indolo[3,2,1-de][1,5]naphthyridine-2-carboxamide] | 4.1 ± 0.3 | 4.6 ± 0.5 | 7.7 ± 0.8 | 4.8 ± 0.4 | – | – | –
O=C(NCCN1CCCCC1)c1cc2c3ccccc3n3c(=O)ccc(n1)c23 [8f, 6-Oxo-N-(2-(piperidin-1-yl)ethyl)-6H-indolo[3,2,1-de][1,5]naphthyridine-2-carboxamide] | 1.7 ± 0.3 | 2.4 ± 0.2 | 1.6 ± 0.1 | 2 ± 0.1 | 41.3 ± 4.5 (≈ 110 µM) | 2.17 | –
O=c1ccc2nccc3c4ccccc4n1c23 [CO, Canthin-6-one, reference compound] | 8.6 ± 0.7 | 8.9 ± 0.9 | 10.7 ± 1.2 | 7.6 ± 0.6 | 16.1 ± 1 (≈ 73.1 µM) | 1.87 | increase of H2AX expression (H2AX in HT29 cells; 5.0 μM): approximately 1.3 fold; intracellular ROS level (DCFH-DA fluorescence) (ROS levels in HT29 cells): weak fluorescence signal; IC50 [4]: 7.6 to 10.7 µM; percentage of apoptotic cells (early + late) (HT29 cells; 5.0 μM): 22.68%
CN1CCC(NC(=O)c2cc3c4ccccc4n4c(=O)ccc(n2)c34)CC1 [8i, N-(1-Methylpiperidin-4-yl)-6-oxo-6H-indolo[3,2,1-de][1,5]naphthyridine-2-carboxamide] | 2.3 ± 0.3 | 4.6 ± 0.5 | 3 ± 0.4 | 3.4 ± 0.3 | 60.4 ± 5.4 (≈ 168 µM) | 1.38 | –
O=C(NCCNCCO)c1cc2c3ccccc3n3c(=O)ccc(n1)c23 [8d, N-(2-((2-Hydroxyethyl)amino)ethyl)-6-oxo-6H-indolo[3,2,1-de][1,5] naphthyridine-2-carboxamide] | 2.6 ± 0.2 | – | – | 4.2 ± 0.3 | – | – | –
CN1CCN(CCNC(=O)c2cc3c4ccccc4n4c(=O)ccc(n2)c34)CC1 [8h, N-(2-(4-Methylpiperazin-1-yl)ethyl)-6-oxo-6H-indolo[3,2,1-de][1,5] naphthyridine-2-carboxamide] | 1 ± 0.1 | 1.7 ± 0.2 | 1.9 ± 0.3 | 1.3 ± 0.1 | 70.5 ± 3.6 (≈ 181 µM) | 1.19 | MMP (JC-1 red/green fluorescence) (MMP of HT29 cells): intracellular red fluorescence almost disappeared; IC50 ([5]; Homo sapiens, CCD-841, read-out: IC50 in normal cell line CCD841): 17.1 ± 2.5 µM; fold less cytotoxicity in CCD841 than in HT29 cells ([5]; IC50 CCD841 vs IC50 HT29): 17 fold; fold lower IC50 than CO against HT29 cells (HT29 colon cancer cells; HT29 cells, vs CO): 8.6 fold; GSH level (GSH level in HT29 cells): markedly reduced; Bcl-2 expression (Bcl-2 in HT29 cells): reduced the expression of antiapoptotic Bcl-2 protein in a dose-dependent manner; cleaved-caspase 3 level [6]: remarkably led to cleavage of caspase-3; level of malondialdehyde (MDA), lipid peroxidation [7]: increased the level of malondialdehyde; increase of H2AX expression (H2AX in HT29 cells; 1.0 μM): 2.4 fold; increase of H2AX expression (H2AX in HT29 cells; 5.0 μM): 3.2 fold; intracellular ROS level (DCFH-DA fluorescence) (ROS levels in HT29 cells): Intense green fluorescence; IC50 [4]: 1 to 1.9 µM; fold higher cytotoxicity than CO against the four cancer cells ([4]; vs CO, four cancer cell lines): 5–9 fold; percentage of apoptotic cells (early + late) (HT29 cells; 1.0 μM): 31.55%; percentage of apoptotic cells (early + late) (HT29 cells; 5.0 μM): 45.14%; GPX4 expression (GPX4 in HT29 cells): markedly reduced
CN1CCN(C2CCN(c3ccc(NC(=O)c4cc5c6ccccc6n6c(=O)ccc(n4)c56)cc3)CC2)CC1 [8l, N-(4-(4-(4-Methylpiperazin-1-yl)piperidin-1-yl)phenyl)-6-oxo-6H-indolo[3,2,1-de][1,5]naphthyridine-2-carboxamide] | > 10 | > 10 | > 10 | > 10 | – | – | –
COc1cccc2c1C(=O)c1c(O)c3c(c(O)c1C2=O)C[C@@](O)(C(=O)CO)C[C@@H]3O[C@H]1C[C@H](N)[C@H](O)[C@H](C)O1 [ADM, reference compound] | – | – | – | – | – | – | IC50 (HT29 colon cancer cells; HT29 cells, MTT, incubated for 72 h, mean ± s.d., n = 3): 2.6 ± 0.4 µM
CCN(CC)CCNC(=O)c1cc2c3ccccc3n3c(=O)ccc(n1)c23 [8a, N-(2-(Diethylamino)ethyl)-6-oxo-6H-indolo[3,2,1-de][1,5]naphthyridine-2-carboxamide] | 2.2 ± 0.3 | 4.7 ± 0.4 | – | 3.8 ± 0.5 | – | – | –
O=C(NCCN1CCCC1)c1cc2c3ccccc3n3c(=O)ccc(n1)c23 [8e, 6-Oxo-N-(2-(pyrrolidin-1-yl)ethyl)-6H-indolo[3,2,1-de][1,5]naphthyridine-2-carboxamide] | – | 4.5 ± 0.6 | – | 2.1 ± 0.3 | – | – | –
CN(C)CCNC(=O)c1cc2c3ccccc3n3c(=O)ccc(n1)c23 [8b, N-(2-(Dimethylamino)ethyl)-6-oxo-6H-indolo[3,2,1-de][1,5]naphthyridine-2-carboxamide] | 2.9 ± 0.4 | 3.8 ± 0.3 | 7.5 ± 0.6 | 3.2 ± 0.2 | – | – | –
NC1CCC(NC(=O)c2cc3c4ccccc4n4c(=O)ccc(n2)c34)CC1 (stereo not drawn) [8j, N-(4-Aminocyclohexyl)-6-oxo-6H-indolo[3,2,1-de][1,5]naphthyridine-2-carboxamide] | – | 5.9 ± 0.5 | – | 3.5 ± 0.4 | – | – | –
